The source made the active and inactive calls. The rule behind the calls is not given here.
Legend:
Bos taurus = organism: Bos taurus; experiment: Ratio of Ki for central benzodiazepine receptor in bovine cortical membrane to Ki for central benzodiazepine receptor in bovine cortical membrane in presence of 50 uM GABA; format: cell membranes
Oocyte [1] = experiment: (§1) Antagonist at human recombinant GABA-A alpha5beta2gamma2L receptor expressed in Xenopus laevis oocytes assessed as blockade of diazepam-induced potentiation of GABA-induced chloride current at 10 uM incubated 60 seconds before addition of GABA measured after 30 seconds at holding potential -70 mV by two-microelectrode voltage clamp technique; format: functional, cell-based
Summary of the method: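 Oocytes expressing human α1β2γ2L, α2β1γ2L or α5β2γ2L receptors were clamped at −70 mV. Compound at 10 μM was tested against the enhancement of the GABA EC10 response by 1.0 μM diazepam, with 60 s preapplication and 30 s coapplication. The response was expressed as percent potentiation, from 2–3 oocytes.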

Oocyte [2] = experiment: as §1, with “Modulation of” for “Antagonist at”, “effect on” for “blockade of diazepam-induced potentiation of”, “technique relative to control” for “technique”; format: cell-based
[3] = target: GABA A receptor alpha-1/beta-1/gamma-2 (Homo sapiens) (UniProt P14867+P18507+P18505); experiment: (§2) Modulation of human recombinant GABA-A alpha1beta1gamma2L receptor expressed in Xenopus laevis oocytes assessed as effect on GABA-induced chloride current at 10 uM incubated 60 seconds before addition of GABA measured after 30 seconds at holding potential -70 mV by two-microelectrode voltage clamp technique relative to control; format: cell-based; details: Oocyte
[4] = target: GABA-A receptor; alpha-1/beta-2/gamma-2 (Homo sapiens) (UniProt P14867+P47870+P18507); experiment: as §2, with “alpha1beta2gamma2L” for “alpha1beta1gamma2L”; format: cell-based; details: Oocyte
[5] = Displacement of [3H]flumazenil from central benzodiazepine receptor in bovine cortical membrane after 90 mins by beta liquid scintillation counting; format: cell membranes, Bos taurus
Summary of the method: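 At least six concentrations spanning 3 log units were tested in 2% DMSO. Ki was obtained by Cheng–Prusoff (Kd 0.85 nM bovine, 0.91 nM human), mean of three determinations.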

[6] = target: T1, GABA-A receptor; alpha-5/beta-3/gamma-2 (Homo sapiens, UniProt P18507+P28472+P31644); experiment: Displacement of [3H]flumazenil from human recombinant GABA-A alpha5beta3gamma2L receptor in HEK293 cells; format: cell-based
T1 sequence (P18507 whole entry): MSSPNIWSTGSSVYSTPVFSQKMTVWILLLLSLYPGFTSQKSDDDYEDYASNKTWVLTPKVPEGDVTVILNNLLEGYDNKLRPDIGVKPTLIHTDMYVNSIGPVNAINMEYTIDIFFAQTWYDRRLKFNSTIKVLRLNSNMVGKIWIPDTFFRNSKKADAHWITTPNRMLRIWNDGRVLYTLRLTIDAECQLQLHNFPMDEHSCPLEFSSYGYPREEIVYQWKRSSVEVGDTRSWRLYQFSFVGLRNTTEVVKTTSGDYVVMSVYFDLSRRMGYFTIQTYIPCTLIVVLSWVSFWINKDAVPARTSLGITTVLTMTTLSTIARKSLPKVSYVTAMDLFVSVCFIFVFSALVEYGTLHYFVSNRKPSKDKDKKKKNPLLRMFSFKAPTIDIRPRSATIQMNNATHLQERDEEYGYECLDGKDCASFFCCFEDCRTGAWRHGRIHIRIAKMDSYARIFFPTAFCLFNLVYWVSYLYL
T1 sequence (P28472 whole entry): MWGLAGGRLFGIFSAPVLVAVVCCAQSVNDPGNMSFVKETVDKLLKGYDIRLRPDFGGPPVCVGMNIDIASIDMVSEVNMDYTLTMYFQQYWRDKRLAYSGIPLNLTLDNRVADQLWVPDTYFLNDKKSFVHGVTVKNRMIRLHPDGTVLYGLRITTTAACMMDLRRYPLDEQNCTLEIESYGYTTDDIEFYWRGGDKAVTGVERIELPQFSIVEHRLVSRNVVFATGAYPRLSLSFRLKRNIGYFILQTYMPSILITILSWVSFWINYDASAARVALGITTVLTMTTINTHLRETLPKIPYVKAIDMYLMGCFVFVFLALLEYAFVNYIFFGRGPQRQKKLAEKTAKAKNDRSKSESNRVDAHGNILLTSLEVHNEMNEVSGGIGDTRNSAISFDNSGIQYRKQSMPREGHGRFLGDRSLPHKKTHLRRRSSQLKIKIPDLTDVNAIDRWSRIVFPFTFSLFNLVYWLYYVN
T1 sequence (P31644 whole entry): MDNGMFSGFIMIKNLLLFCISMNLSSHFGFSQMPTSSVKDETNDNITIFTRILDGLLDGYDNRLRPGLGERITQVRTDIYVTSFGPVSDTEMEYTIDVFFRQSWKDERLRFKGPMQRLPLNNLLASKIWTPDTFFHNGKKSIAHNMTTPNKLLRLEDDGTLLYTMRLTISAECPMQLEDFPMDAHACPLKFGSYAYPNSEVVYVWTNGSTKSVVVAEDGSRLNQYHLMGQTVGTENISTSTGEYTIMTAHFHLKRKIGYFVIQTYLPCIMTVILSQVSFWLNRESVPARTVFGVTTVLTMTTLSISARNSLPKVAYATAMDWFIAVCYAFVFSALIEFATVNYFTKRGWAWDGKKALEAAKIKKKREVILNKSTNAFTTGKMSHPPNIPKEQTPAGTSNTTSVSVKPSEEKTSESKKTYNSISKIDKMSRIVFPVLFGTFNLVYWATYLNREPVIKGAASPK
Summary of the method: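 Membranes came from stably transfected HEK293 lines expressing α2β2γ2 or α5β3γ2, grown in MEM/EBSS with 10% FCS at 37 C, and were resuspended in 10 mM potassium phosphate pH 7.4 with 100 mM KCl. […] At least six concentrations were tested, DMSO ≤1%. Ki was obtained by Cheng–Prusoff from n = 3 experiments run in triplicate.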

Structure (SMILES) | Ratio Ki (Bos taurus) | Activity (Oocyte [1]) | Activity (Oocyte [2]) | Activity [3] | Activity [4] | Ki [5] | Ki [6]
CCOC(=O)c1ncn2c1CN=C(c1ccc(F)cc1)c1cc(F)ccc1-2 | 1 | Active | -16% | 6.5% | 12% | 0.0109 µM | 0.772 µM
CCOC(=O)c1ncn2c1CN=C(c1ccc(C)cc1)c1ccccc1-2 | 0.97 | Active | -22% | 8.3% | -4% | 0.0114 µM | 0.908 µM
